Assay results from ChEMBL document CHEMBL4699498 (J Med Chem, 2020).
Calls of active or inactive are those of the source. No cut-off for these calls is given here.

Tests used:
[1] = Tmax in ICR mouse at 25 mg/kg, ip by LC-tandem mass spectrometry analysis; type: ADME, organism-based; conditions: in vivo
Procedure, shortened: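 Female ICR mice (20-23 g, 6-7 weeks, n = 3) given a single 25 mg/kg ip dose in 5% DMSO/15% Solutol HS15/80% D5W; plasma at 0.5, 1, 2, 4, 6, 8 and 24 h, protein precipitated with methanol, drug quantified by LC-MS/MS against a standard curve.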

[2] = Acute toxicity in Balb/c mouse xenografted with Capan1 cells assessed as lethality at 25 to 50 mg/kg, ip qd administered for 5 days in presence of cisplatin; type: organism-based; conditions: in vivo, 120 h, dose 25-50 mg/kg, time 5 day
Procedure, shortened: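 Male BALB/c nude mice (5–6 weeks) carried s.c. Capan-1 xenografts (5×10^6 cells, right armpit) and were randomised at about 150 mm³, 6 per group. The agent was given once daily on days 0–4, by oral gavage or i.p., in DMSO/PEG400/Cremophor EL/saline vehicle. Cisplatin 6 mg/kg in saline was given i.p. on day 2, 45 min after the agent. Body weight was recorded 2–3 times weekly.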

[3] = target: T1, Protein cereblon/Poly [ADP-ribose] polymerase 1 (Homo sapiens, UniProt P09874+Q96SW2); assay: Protac activity at CRBN/PARP1 in human MDA-MB-436 cells assessed as induction of PARP1 degradation at 1 to 1000 nM incubated for 24 hrs by Western blot analysis; type: cell-based; conditions: dose nM 1-1000, time 24.0 hrs
Procedure, shortened: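 PARP1 immunoblot of MDA-MB-436 lysates after 24 h exposure at 1, 10, 100 and 1000 nM; RIPA lysis, 20-30 µg protein per lane, β-tubulin as loading control, band density normalized to DMSO control.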
Target sequence in this assay (P09874 2-1014 limits assumed): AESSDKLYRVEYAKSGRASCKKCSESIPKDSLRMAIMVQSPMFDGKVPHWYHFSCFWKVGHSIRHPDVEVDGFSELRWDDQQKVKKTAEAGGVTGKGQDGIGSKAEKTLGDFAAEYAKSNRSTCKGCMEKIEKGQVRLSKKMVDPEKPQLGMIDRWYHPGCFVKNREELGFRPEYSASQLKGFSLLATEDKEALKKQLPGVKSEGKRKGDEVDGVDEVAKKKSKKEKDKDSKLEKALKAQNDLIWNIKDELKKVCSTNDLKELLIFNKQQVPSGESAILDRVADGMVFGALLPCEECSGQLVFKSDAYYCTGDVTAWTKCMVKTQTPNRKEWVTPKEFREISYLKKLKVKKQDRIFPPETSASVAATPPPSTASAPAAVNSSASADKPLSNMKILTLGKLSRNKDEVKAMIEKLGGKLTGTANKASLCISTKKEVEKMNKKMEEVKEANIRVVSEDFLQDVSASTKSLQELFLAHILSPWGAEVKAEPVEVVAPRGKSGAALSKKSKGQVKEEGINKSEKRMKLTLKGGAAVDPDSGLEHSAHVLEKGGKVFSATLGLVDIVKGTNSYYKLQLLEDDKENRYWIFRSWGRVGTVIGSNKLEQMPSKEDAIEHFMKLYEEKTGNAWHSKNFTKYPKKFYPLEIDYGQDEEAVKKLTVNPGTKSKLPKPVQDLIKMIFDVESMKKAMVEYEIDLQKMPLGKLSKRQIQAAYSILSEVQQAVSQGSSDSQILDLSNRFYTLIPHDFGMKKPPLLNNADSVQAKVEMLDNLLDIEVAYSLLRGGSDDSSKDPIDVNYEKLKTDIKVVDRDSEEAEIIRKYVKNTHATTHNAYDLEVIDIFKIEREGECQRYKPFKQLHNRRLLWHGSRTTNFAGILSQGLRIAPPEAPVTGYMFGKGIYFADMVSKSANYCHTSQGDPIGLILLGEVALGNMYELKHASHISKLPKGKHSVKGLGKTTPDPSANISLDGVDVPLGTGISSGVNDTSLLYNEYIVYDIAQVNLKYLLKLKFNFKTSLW
Target sequence in this assay (Q96SW2 whole entry partner): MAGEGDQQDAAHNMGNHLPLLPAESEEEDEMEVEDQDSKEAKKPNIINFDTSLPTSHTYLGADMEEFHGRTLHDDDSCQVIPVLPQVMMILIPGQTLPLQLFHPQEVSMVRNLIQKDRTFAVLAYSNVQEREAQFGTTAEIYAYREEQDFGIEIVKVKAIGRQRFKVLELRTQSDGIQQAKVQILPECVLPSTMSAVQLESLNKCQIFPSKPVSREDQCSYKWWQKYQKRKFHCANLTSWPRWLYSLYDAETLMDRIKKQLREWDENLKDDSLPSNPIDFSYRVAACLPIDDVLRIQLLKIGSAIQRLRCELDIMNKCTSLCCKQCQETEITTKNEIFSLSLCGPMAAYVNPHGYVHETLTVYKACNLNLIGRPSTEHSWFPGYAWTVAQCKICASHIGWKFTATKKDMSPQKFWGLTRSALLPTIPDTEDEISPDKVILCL

[4] = tested on: SW-620; assay: Potentiation of TMZ induced antitumor activity against SW-620 cells xenografted in Balb/c mouse assessed as tumor growth suppression administered intraperitoneally once daily for 5 days; type: functional; conditions: dose mg/kg 5-10, time 5.0 day
Procedure, shortened: (§1)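 Male BALB/c nude mice carried SW620 xenografts (6×10^6 cells s.c.), randomized at ~150 mm³ (6 per group). TMZ 50 mg/kg was given orally once daily on days 0-4, 45 min after the partner drug. Partners were 5 or 10 mg/kg intraperitoneally or 10 mg/kg by oral gavage, daily for 5 days. Vehicle was 5% DMSO/20% PEG400/10% Cremophor EL/65% saline. Tumor volume and body weight were recorded 2-3 times weekly.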

[5] = Half-life in ICR mouse at 25 mg/kg, ip by LC-tandem mass spectrometry analysis; type: ADME, organism-based; conditions: in vivo
Procedure, shortened: (§2)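 Female ICR mice (20-23 g, 6-7 weeks old, n = 3) received a single 25 mg/kg intraperitoneal dose formulated in 5% DMSO/15% Solutol HS15/80% D5W. Plasma was sampled at 0.5, 1, 2, 4, 6, 8 and 24 h and protein-precipitated with methanol. Compound was quantified by LC-MS/MS against a standard curve.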

[6] = Acute toxicity in Balb/c mouse xenografted with SW-620 cells assessed as mean weight loss at 10 mg/kg, ip qd administered for 5 days in presence of TMZ measured on day 9 relative to control; type: organism-based; conditions: in vivo, 216 h, time 9 day; procedure, shortened: as §1
[7] = target: T1, Protein cereblon/Poly [ADP-ribose] polymerase 1; assay: Protac activity at CRBN/PARP1 in human MDA-MB-436 cells assessed as induction of PARP1 degradation incubated for 24 hrs by Western blot analysis; type: cell-based
Procedure, shortened: (§3)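 Concentration-response over a wide range, 24 h exposure; PARP1 quantified by western blot and normalized to β-tubulin density; DC50 derived from two biologically independent experiments.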
Target sequence in this assay (P09874 whole entry): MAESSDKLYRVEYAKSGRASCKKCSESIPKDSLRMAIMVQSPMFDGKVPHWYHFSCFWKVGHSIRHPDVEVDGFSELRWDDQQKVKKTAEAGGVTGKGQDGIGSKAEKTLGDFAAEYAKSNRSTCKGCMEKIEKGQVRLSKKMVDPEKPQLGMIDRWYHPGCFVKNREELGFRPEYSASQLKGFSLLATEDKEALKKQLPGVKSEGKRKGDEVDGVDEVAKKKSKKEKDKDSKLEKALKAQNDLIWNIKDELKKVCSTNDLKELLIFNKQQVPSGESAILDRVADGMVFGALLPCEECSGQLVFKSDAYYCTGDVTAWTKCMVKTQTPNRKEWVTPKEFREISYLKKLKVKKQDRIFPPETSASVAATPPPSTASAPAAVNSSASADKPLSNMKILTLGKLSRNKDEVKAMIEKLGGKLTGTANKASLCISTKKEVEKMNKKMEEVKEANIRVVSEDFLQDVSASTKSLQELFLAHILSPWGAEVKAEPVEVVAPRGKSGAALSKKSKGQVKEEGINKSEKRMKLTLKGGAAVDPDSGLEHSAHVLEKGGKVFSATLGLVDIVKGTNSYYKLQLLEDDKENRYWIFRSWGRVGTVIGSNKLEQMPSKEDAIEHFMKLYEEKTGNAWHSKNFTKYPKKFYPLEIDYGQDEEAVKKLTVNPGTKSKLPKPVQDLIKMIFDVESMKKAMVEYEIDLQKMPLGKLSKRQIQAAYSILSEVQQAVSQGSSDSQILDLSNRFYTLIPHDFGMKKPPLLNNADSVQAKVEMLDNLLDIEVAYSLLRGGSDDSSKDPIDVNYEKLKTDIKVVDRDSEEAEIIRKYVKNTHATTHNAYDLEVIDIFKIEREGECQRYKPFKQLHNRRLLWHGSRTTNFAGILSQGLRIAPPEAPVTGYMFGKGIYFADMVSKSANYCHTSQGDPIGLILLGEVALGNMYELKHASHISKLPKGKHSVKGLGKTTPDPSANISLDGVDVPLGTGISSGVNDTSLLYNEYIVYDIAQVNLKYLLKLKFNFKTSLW
Target sequence in this assay (Q96SW2 whole entry): as the sequence (Q96SW2 whole entry partner) above

[8] = target: T1, Protein cereblon/Poly [ADP-ribose] polymerase 1; assay: Protac activity at CRBN/PARP1 in human MDA-MB-436 cells assessed as induction of PARP1 degradation by measuring PARP1 level at 100 nM pretreated for 2 hrs followed by compound washout and measured after 24 hrs by Western blot analysis; type: cell-based
Procedure, shortened: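 MDA-MB-436 cells pretreated 2 h at 100 nM, compound washed out, cells harvested at various times up to 24 h afterwards; PARP1 versus vehicle-treated cells by western blot, β-tubulin loading control.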
Target sequence in this assay (P09874 2-1014 limits assumed): as the sequence (P09874 2-1014 limits assumed) above
Target sequence in this assay (Q96SW2 whole entry partner): as the sequence (Q96SW2 whole entry partner) above

[9] = target: T1, Protein cereblon/Poly [ADP-ribose] polymerase 1; assay: Protac activity at CRBN/PARP1 in human LNCaP cells assessed as induction of PARP1 degradation measured after 24 hrs by Western blot analysis; type: cell-based; procedure, shortened: as §3
Target sequence in this assay (P09874 whole entry): as the sequence (P09874 whole entry) above
Target sequence in this assay (Q96SW2 whole entry): as the sequence (Q96SW2 whole entry partner) above

[10] = Plasma concentration in ICR mouse at 25 mg/kg, ip at 8 hrs postinjection by LC-tandem mass spectrometry analysis; type: ADME, organism-based; procedure, shortened: as §2
[11] = target: T1, Protein cereblon/Poly [ADP-ribose] polymerase 1; assay: Protac activity at CRBN/PARP1 in human CAPAN-1 cells assessed as induction of PARP1 degradation at 100 nM incubated for 24 hrs by Western blot analysis relative to control; type: cell-based
Procedure, shortened: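 Capan-1 cells were treated 24 h (1-1000 nM, or a wider dose range for DC50). Lysis was in RIPA buffer with protease inhibitors, and 20-30 μg protein was blotted. PARP1 was normalized to β-tubulin and to DMSO control, quantified by densitometry. DC50 came from two independent experiments.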
Target sequence in this assay (P09874 2-1014 limits assumed): as the sequence (P09874 2-1014 limits assumed) above
Target sequence in this assay (Q96SW2 whole entry partner): as the sequence (Q96SW2 whole entry partner) above

[12] = tested on: HEK293; assay: Cytotoxicity against human HEK293 cells assessed as cell viability incubated for 120 hrs by CCK-8 assay; type: cell-based; conditions: hek293, 120 h
[13] = target: T1, Protein cereblon/Poly [ADP-ribose] polymerase 1; assay: Protac activity at CRBN/PARP1 in human MDA-MB-436 cells assessed as induction of PARP1 degradation at 30 nM incubated for 24 hrs in presence of proteasome inhibitor carfilzomib by Western blot analysis
Target sequence in this assay (P09874 2-1014 limits assumed): as the sequence (P09874 2-1014 limits assumed) above
Target sequence in this assay (Q96SW2 whole entry partner): as the sequence (Q96SW2 whole entry partner) above

[14] = target: T1, Protein cereblon/Poly [ADP-ribose] polymerase 1; assay: Protac activity at CRBN/PARP1 in human MDA-MB-436 cells assessed as induction of PARP1 degradation at 30 nM measured within 1 hr by Western blot analysis; type: cell-based; conditions: time hrs <=1
Procedure, shortened: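 Time course at 30 nM in MDA-MB-436 or SW620 cells; PARP1 immunoblotted at successive time points, β-tubulin as loading control.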
Target sequence in this assay (P09874 2-1014 limits assumed): as the sequence (P09874 2-1014 limits assumed) above
Target sequence in this assay (Q96SW2 whole entry partner): as the sequence (Q96SW2 whole entry partner) above

[15] = target: T1, Protein cereblon/Poly [ADP-ribose] polymerase 1; assay: Protac activity at CRBN/PARP1 in human SW620 cells assessed as reduction in PARP1 protein level at 0.01 to 10 uM incubated for 12 hrs by western blot analysis; type: cell-based; conditions: SW-620, dose microM 0.01-10, time 12.0 hrs
Procedure, shortened: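 MDA-MB-436 or SW620 cells dosed at 1, 10, 100, 1000 nM and 10 µM for 12 h; PARP1 assessed by western blot of RIPA lysates (20-30 µg protein), β-tubulin as loading control.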
Target sequence in this assay (P09874 2-1014 limits assumed): as the sequence (P09874 2-1014 limits assumed) above
Target sequence in this assay (Q96SW2 whole entry partner): as the sequence (Q96SW2 whole entry partner) above

[16] = Acute toxicity in Balb/c mouse xenografted with SW-620 cells assessed as lethality at 5 to 10 mg/kg, ip qd administered for 5 days in presence of TMZ; type: organism-based; conditions: in vivo, 120 h, dose 5-10 mg/kg, time 5 day
Procedure, shortened: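 In male BALB/c nude mice (5–6 weeks), s.c. SW620 xenografts (6×10^6 cells, right armpit) were grown to about 150 mm³, then randomised, 6 per group. The agent was given once daily for 5 days, orally or i.p., in 5% DMSO/20% PEG400/10% Cremophor EL/65% saline. TMZ 50 mg/kg was given orally once daily for 5 days from day 0, 45 min after the agent. Body weight was measured 2–3 times weekly.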

In the case of `O=C(CCCCCCCCCCC(=O)N1CCN(C(=O)c2cc(Cc3n[nH]c(=O)c4ccccc34)ccc2F)CC1)NCCNc1cccc2c1C(=O)N(C1CCC(=O)NC1=O)C2=O` (stereo unspecified), the Tmax [1] was 0.25 h, the Activity [2] was “Non-Toxic” and the Activity [3] was “Active”. The Activity [4] was “Dose-dependent effect”, the half-life [5] was 3.08 h and the Activity [6] was 15%. The DC50 [7] was 1.26 nM, the Activity [8] was “Below limit of detection” and the DC50 [9] was 1.08 nM. The concentration at 8 h [10] was 95 nM, the Activity [11] was 100% and the Activity [12] was “Non-Toxic”. For the same compound, the Activity [13] was “inactive”, the Activity [14] was “Active” and the Activity [15] was “Active”. The Activity [16] was “Non-Toxic”.
